Experimental data from different studies.
Protocols differ between the studies behind these lines.
Target: Mitotic checkpoint serine/threonine-protein kinase BUB1 (BUB1, Homo sapiens, UniProt O43683)

CC(=O)C1=C(C)N(c2cccc(C(F)(F)F)c2)C(=O)N[C@@H]1c1ccc(C#N)nc1  remaining binding (cell-free assay; competition with immobilised ligand; 1 µM): 100%
Nc1ncc2c(n1)-c1c([nH]c3ccc(C#CC4CC4)cc13)CCCC2  remaining binding (binding; competition with immobilised ligand; 1 µM): 78%
c1cncc(-c2cccc(Nc3nccc(NC4CCCCC4)n3)c2)c1  remaining binding (binding; competition with immobilised ligand; 10 µM): 59%
CNCc1ccccc1-c1csc([C@@H](C)Nc2nc(C)nc3cc(OC)c(OC)cc23)c1  remaining binding (cell-free assay; competition with immobilised ligand; 1 µM): 100%
COc1ccnn2ncc(-c3ccnc(N(C)C)n3)c12  remaining binding (binding; 1 µM): 96%
CCOCCn1cc(C(=O)Nc2ccc(-n3nc(-c4cccnc4)cc3C(F)(F)F)cn2)ccc1=O  remaining binding (cell-free assay; competition with immobilised ligand; 1 µM): 79%
CN(C)c1ncc(F)c(-c2cnn3ncccc23)n1  remaining binding (binding; 1 µM): 100%
COc1cnc(Nc2cccc(S(N)(=O)=O)c2)nc1N1CCN(c2ccccc2)CC1  remaining binding (binding; competition with immobilised ligand; 1 µM): 69%
O=C(c1ccc(Nc2ncc(Cl)c(-c3ccc(Cl)s3)n2)cc1)N1CCC(N2CCCC2)CC1  remaining binding (binding; competition with immobilised ligand; 1 µM): 65%
CC1CCCN1c1nccc(-c2cnn3ncccc23)n1 (stereo not shown)  remaining binding (binding; 1 µM): 100%
COc1ncc2cc3ccccc3nc2c1C#N  remaining binding (cell-free assay; competition with immobilised ligand; 5 µM): 92%
COc1cc(-c2cn(C3CCc4c(F)cccc4N(CC(F)(F)F)C3=O)nn2)ccc1-n1cnc(C)c1 (stereo not shown)  remaining binding (cell-free assay; competition with immobilised ligand; 1 µM): 100%
Cc1cnn2ncc(-c3ccnc(N(C)C)n3)c2c1  remaining binding (binding; 1 µM): 63%
O=C(NCCCN1CCOCC1)c1ccc(Nc2nccc(-c3cc4ccccc4s3)n2)cc1  remaining binding (binding; competition with immobilised ligand; 1 µM): 72%
CCN1CCN(Cc2ccc(C(=O)Nc3ccc(C)c(Oc4ccc5c(c4)CC(=O)N5)c3)cc2C(F)(F)F)CC1  remaining binding (binding; competition with immobilised ligand; 1 µM): 100%
CCCCN(CCCC)C(=O)CN1C[C@H](c2cc(OC)c3c(c2)OCO3)[C@@H](C(=O)O)[C@@H]1CC(C)(C)CCC  remaining binding (cell-free assay; competition with immobilised ligand; 1 µM): 75.4%
CN(C)c1nccc(-c2cnn3ncccc23)n1  remaining binding (binding; 1 µM): 74%
O=C(NCCCN1CCOCC1)c1ccc(Nc2ncc(Cl)c(-c3ccc(Cl)s3)n2)cc1  remaining binding (binding; competition with immobilised ligand; 1 µM): 80%
C[C@H]1CCN(c2nccc(-c3cnn4ncccc34)n2)C1  remaining binding (binding; 1 µM): 52%
O=C(Nc1c[nH]nc1C(=O)NC1CCNCC1)c1cc(F)cc(F)c1  remaining binding (binding; competition with immobilised ligand; 1 µM): 100%
C[C@@]1(Cc2ccc(C#N)cc2)C(=O)N(c2cc(Cl)cc(Cl)c2)c2ncc(C(=O)NC3(c4nc(C5CCC5)no4)CC3)n21  remaining binding (cell-free assay; competition with immobilised ligand; 1 µM): 100%
N[C@@H]1CCN(c2nccc(-c3cnn4ncccc34)n2)C1  remaining binding (binding; 1 µM): 93%
